Assay results as given in PubChem BioAssay AID504769 (Southern Research Specialized Biocontainment Screening …, 2011).

system: Bladder 5637 cells viability, CellTiter-Glo, 72 h; test: viability loss in 5637 carcinoma cells – cell-based, set 2, cytotoxicity control for bacterial capsule biogenesis inhibitors, dose response (AID 504769)
Method in brief: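 Test system: bladder carcinoma 5637 cell line; benchmarks: Hyamine as cytotoxic control, untreated cells as reference; evaluation: percent viability versus mean untreated cell control, fitted CC50; dosing: eight concentrations, 2.3–300 µM; signal: CellTiter-Glo luminescence; incubation: 72 h compound exposure; repeats: duplicates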

Point of comparison: `Cc1cc(C)c2nc(NC(=O)c3ccccn3)sc2c1`, CC50 6.19 µM. Against it:
- O=C(Nc1nc2c(F)cccc2s1)c1ccccn1 — 2.4-fold lower, 2.56 µM
- O=C(Nc1nc2c(F)cc(F)cc2s1)c1ccncc1 — 12-fold higher, 71.8 µM
- O=C(Nc1nc2ccccc2s1)c1ccncc1 — 17-fold higher, 104 µM
- O=C(Nc1nc2c(F)cc(F)cc2s1)c1ccccc1 — 5-fold higher, 30.9 µM
- O=C(Nc1nc2ccccc2s1)c1cccnc1 — 21-fold higher, 129 µM
- O=C(Nc1nc2ccc(F)cc2s1)c1ccccn1 — 1.9-fold lower, 3.32 µM
- O=C(Nc1nc2c(Cl)cc(Cl)cc2s1)c1ccccn1 — 1.7-fold lower, 3.55 µM
